According to the EternaBench riboswitch data:

System: MS2 coat protein
Experiment: apparent Kd, MS2 coat protein; higher = weaker binding; RNA-MaP array; FMN 200 µM where present
How it was run: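 The titrant was SNAP-549-labelled MS2 coat protein, run from 0.7 or 1.5 nM in doubling steps to 3 µM. It was applied to designs transcribed by stalled E. coli RNA polymerase on Illumina sequencing-chip clusters, without ligand first and then with constant ligand, in 100 mM Tris-HCl pH 7.5, 80 mM KCl, 4 mM MgCl2, BSA, DTT, yeast tRNA and Tween-20. The apparent Kd is the median of filtered per-cluster binding-curve fits, with green signal normalised to red-channel RNA signal and control-cluster median Fmax.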

[1] = designed as: ON switch for flavin mononucleotide, no ligand
[2] = ligand present: flavin mononucleotide, designed as: ON switch for flavin mononucleotide
[3] = designed as: OFF switch for flavin mononucleotide, no ligand
[4] = ligand present: flavin mononucleotide, designed as: OFF switch for flavin mononucleotide

“CACAUGGUUACAGGAUAUGUUAGGUUGCAGUUGAUUGGUUAUUAAAAUAUUACAGAAGGGUAAGACAUGAGGAUCACCCAUGUG” was tested. Which “apparent Kd” value [1] did it give?
Its value is 175 nM.

And the “apparent Kd” value [2]?
Its value is 97.5 nM.

How did the “apparent Kd” value [3] turn out when “AGUCUGCGAGGAUAUACAUGAGGAUCACCCAUGUGCGAAGAACUAGUGAGGUCGAUUGGUAGAAGGCGCGGACA” was run?
Its value is 297 nM.

What about the “apparent Kd” value [4] of the same sequence?
The value was 30.3 nM.

For “UCUGUUCAAGGAUAUGCGUAAUGUGUUACGGCACAAGGUCUACAUGAGGAUCACCCAUGUAGAAGGUGAUCAGA”, which “apparent Kd” value [3] is on record?
Its value is 20.8 nM.

What about the “apparent Kd” value [4] of the same sequence?
Its value is 22.4 nM.

Which results are given for “GUGCGACAUGAGGAUCACCCAUGUGAGGAUAUCCCGGGCCGGGCUUUUGCCCGGCCCGGGAGAAGGCGCGUCGU”?
apparent Kd [3]: 68.4 nM; apparent Kd [4]: 70.7 nM

How did the “apparent Kd” value [1] turn out when “GGACGUCACAUCUACAUGAGGAUCACCCAUGUCAAAAGACAUGAGGAUAUGCUUCCUAAUUGGAAGCAGAAGGCAUGGACGUCC” was run?
Its value is 1210 nM.

And the “apparent Kd” value [2]?
The value was 67.5 nM.

For “AAACAAGCAGGGAUGCUUCGCAGGGAGGAUAUCUGACUGGGCGGACAUGAGGAUCACCCAUGUACAGAGAAGGCCCAAAGCACC”, which “apparent Kd” value [3] is on record?
The value was 620 nM.

And the “apparent Kd” value [4]?
Its value is 32 nM.

With “ACGUCGAGCCAGAAGGCAACAUGAGGAUCACCCAUGUAGUCCGGCUCGUGUUGAGGAUAUGGCACCCGCGCGGAAGGCGCAGGU” as the sequence, how does the “apparent Kd” value [3] read?
The value was 5.12 nM.

What about the “apparent Kd” value [4] of the same sequence?
The value was 6.62 nM.

Which “apparent Kd” value [3] does the source give for “UGCUAGUCAGGAUAUACGUACAUGUCAUUAGACGUGAAGGGACAUGAGGAUCACCCAUGUAGAAGGGACUAGCU” here?
The value was 42.4 nM.

What about the “apparent Kd” value [4] of the same sequence?
The value was 149 nM.

“UGUAAUGCUAUUGCAGAGGUUUAGAAGGAUAUACAUCGACAUGACCGUACAUGAGGAUCACCCAUGUAGAAGGUCUAACUUCUU” was tested. Which “apparent Kd” value [3] did it give?
The value was 4.95 nM.

And the “apparent Kd” value [4]?
Its value is 4.91 nM.

Which results are given for “GGCGGCGCGGGCCACCGCAGAACCAGAAGGACAUGAGGAUCACCCAUGUAACAAAACAGGGCGGUGUAGGAUAUGGCAGACCCG”?
apparent Kd [3]: 14.5 nM; apparent Kd [4]: 29.7 nM

With “ACCUUACAUGAGGAUCACCCAUGUUAGGAUAUCUCGCUUGCGCAAUCACAGCACAAGCAGAGAAGGGACGCGGG” as the sequence, how does the “apparent Kd” value [3] read?
Its value is 28.1 nM.

And the “apparent Kd” value [4]?
The value was 32.5 nM.

What does the source list for “GGGUACAUCGGAGGAUAUCAUGUAAAUACAUGAGGAUCACCCAUGUCGAUGGAGACAUCGGAGAUCGAGAAGGCCGAUGUACCG”?
apparent Kd [1]: 168 nM; apparent Kd [2]: 294 nM

What does the source list for “AUAUAUAGUGUGAGGAUAUGCUGGUCCUUGGAUCAGCAGAAGGCACAUGAGGAUCACCCAUGUAGUUUAUUUUG”?
apparent Kd [3]: 17.5 nM; apparent Kd [4]: 77 nM

For “GCGAUUUUGUAAGGAUAUACUCGAGUUUUAAGAGUAGAAGGUACUUACAUGAGGAUCACCCAUGUCUAACGUAAUACUAGUCGC”, which “apparent Kd” value [1] is on record?
The value was 10.3 nM.

What about the “apparent Kd” value [2] of the same sequence?
The value was 9.24 nM.

With “GGUUGUCAUAGUCAUCCUUUACGUACAUGAGGAUCACCCAUGUAGGAUAUGCUACUCAAAGAGUAGCAGAAGGGCGUGUGUCUU” as the sequence, how does the “apparent Kd” value [3] read?
Its value is 23.1 nM.

And the “apparent Kd” value [4]?
Its value is 25.5 nM.

For “CCAGGCAGUGUGAGGAUAUGCUGGUGCUUGCAUCAGCAGAAGGCACAUGAGGAUCACCCAUGUGAAGAGCUUGG”, which “apparent Kd” value [3] is on record?
The value was 27.6 nM.

And the “apparent Kd” value [4]?
The value was 131 nM.

How did the “apparent Kd” value [1] turn out when “UUACCUCAUGAGAAGGACAUGAGGAUCACCCAUGUAGGAUAUCGUGGGAGACUGGUAUUGAAUCUUCGGAUUCAAUACCUGUCU” was run?
The value was 454 nM.

And the “apparent Kd” value [2]?
Its value is 27.9 nM.

How did the “apparent Kd” value [1] turn out when “GUGUAGAUAUCAGGAUAUCCAUUUCCUACAUGAGGAUCACCCAUGUAGAUGAUCACCCAUGUAAAGGAGAAGGGAUAUCUAUAC” was run?
Its value is 206 nM.

And the “apparent Kd” value [2]?
The value was 173 nM.

“GCCGAAAGUGUGAGGAUAUACCUAUGGAUACAUAGGUAGAAGGCACAUGAGGAUCACCCAUGUUCCUAAACGGC” was tested. Which “apparent Kd” value [3] did it give?
The value was 80.2 nM.

And the “apparent Kd” value [4]?
The value was 421 nM.

For “AUGCGUGGCUAGGAUAUUGAGGAAAUUAGUCAGCGAGAAGGAGCCACAUGAGGAUCACCCAUGUGGUGAAGCUC”, which “apparent Kd” value [3] is on record?
The value was 15.5 nM.

And the “apparent Kd” value [4]?
The value was 60.3 nM.

Which “apparent Kd” value [3] does the source give for “AAAAAGACAGGAUAUACAUGAGGAUCACCCAUGUGAAAAAAAAAAAAAAAAAAAAAGUGUAGAAGGGUCAAAAA” here?
The value was 48.9 nM.

What about the “apparent Kd” value [4] of the same sequence?
Its value is 35.4 nM.

What does the source list for “CUCGUGUCAGGAUAUGGAAGGCCGUUUGAUUAACGAGGGUACUAGAAGGGACAUGAGGAUCACCCAUGUAAAAA”?
apparent Kd [3]: 37.7 nM; apparent Kd [4]: 57.6 nM

How did the “apparent Kd” value [1] turn out when “GGGUACAUCGGAGGAUAUCAUGUAAAUACAUGAGGAUCACCCAUGUCGAUGGAGACAUCGGAGAUUGAGAAGGCCGACGUACCG” was run?
The value was 187 nM.

What about the “apparent Kd” value [2] of the same sequence?
The value was 9.15 nM.

Which results are given for “GUGUGCUGAGGAUAUACAGAGGAAGAUAAUACAAUAUAAGUACAUGAGGAUCACCCAUGUAGAAGGCAGAGUGU”?
apparent Kd [3]: 28.2 nM; apparent Kd [4]: 26.4 nM

Which “apparent Kd” value [3] does the source give for “CGUUAAUCCUAGGAUAUGCUAGACGAAAGUCUAGCAGAAGGAGGAACAUGAGGAUCACCCAUGUGUCCUAAACG” here?
Its value is 16.8 nM.

And the “apparent Kd” value [4]?
The value was 26.7 nM.

Which results are given for “GGACGUCACAUUAACAUGAGGAUCACCCAUGUCUCUUGACAUGAGGAUAUGGAUCCUAAUUGGAUCCAGAAGGCAUGGACGUCC”?
apparent Kd [1]: 1220 nM; apparent Kd [2]: 97.2 nM

For “GGUACUAUCACAGGAUAUGCUUUCCUUUGGGAAGCAGAAGGGUGUAACAUGAGGAUCACCCAUGUGGUGCCCGGGCGUGAGCCC”, which “apparent Kd” value [1] is on record?
The value was 51.7 nM.

And the “apparent Kd” value [2]?
The value was 14.8 nM.
